Data: ChEMBL document CHEMBL1134791, “2- and 3-substituted 1,4-naphthoquinone derivatives as subversive substrates of trypanothione reductase and lipoamide dehydrogenase from Trypanosoma cruzi: synthesis and correlation between redox cycling activities and in vitro cytotoxicity” (J Med Chem, 2001)

How the values were obtained:
[1] = molecular target: Trypanothione reductase (Trypanosoma cruzi) (UniProt P28593); assay: The second order rate constant of the TcTR (Trypanosoma cruzi trypanothione reductase) catalyzed […].
Sequence of Trypanothione reductase (Trypanosoma cruzi) (P28593 whole entry, looked up): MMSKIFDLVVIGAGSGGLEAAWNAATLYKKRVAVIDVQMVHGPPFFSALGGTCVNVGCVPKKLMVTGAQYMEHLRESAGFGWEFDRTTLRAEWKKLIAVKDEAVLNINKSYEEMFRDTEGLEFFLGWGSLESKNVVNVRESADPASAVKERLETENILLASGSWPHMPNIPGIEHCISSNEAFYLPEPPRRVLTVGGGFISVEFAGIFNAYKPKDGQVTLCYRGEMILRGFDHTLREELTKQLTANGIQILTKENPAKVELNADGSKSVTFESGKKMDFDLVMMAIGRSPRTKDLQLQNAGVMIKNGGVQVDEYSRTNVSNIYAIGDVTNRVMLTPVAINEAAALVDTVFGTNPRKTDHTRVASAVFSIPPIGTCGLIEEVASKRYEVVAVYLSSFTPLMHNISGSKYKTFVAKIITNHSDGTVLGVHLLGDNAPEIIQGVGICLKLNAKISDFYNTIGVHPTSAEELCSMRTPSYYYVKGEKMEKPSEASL
Method in brief: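 Recombinant TcTR (0.6 U) in 20 mM Hepes, 1 mM EDTA, 0.15 M KCl, pH 7.25 at 22 °C, with 200 µM NADPH and naphthoquinone at five concentrations (0–100 µM) in 1% DMSO. NADPH oxidation at 340 nm; intrinsic oxidase rate not subtracted. Km and Vmax from nonlinear Michaelis–Menten fit; kcat and kcat/Km calculated.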

Leishmania donovani = assay: In vitro antiparasitic activity against Leishmania donovani was tested by sigmoidal regression analysis; type: functional
Method in brief: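 Mouse peritoneal macrophages (female CD1, starch-elicited, harvested 24 h) infected with L. donovani amastigotes (strain MHOM/ET/67/L82, hamster spleen) or T. cruzi Y-strain trypomastigotes (5:1, from MDCK overlay). Infected cells exposed to a 3-fold dilution series in quadruplicate for 5 days (L. donovani) or 3 days (T. cruzi). Giemsa-stained slides scored for % macrophages cleared of amastigotes versus untreated cultures. ED50 by sigmoidal regression.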

[2] = molecular target: Trypanothione reductase (Trypanosoma cruzi) (UniProt P28593); assay: Rate of NADPH oxidation by TcTR in presence of 100 uM NQ was determined in comparison to intrinsic oxidase activity
Method in brief: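 Quinone reductase activity of recombinant TcTR measured as NADPH oxidation at 340 nm. Buffer was 20 mM Hepes, 1 mM EDTA, 0.15 M KCl, pH 7.25, with 250 µM NADPH at 25 °C. Rate with naphthoquinone (100 µM for line 8, 25 µM for line 9) divided by intrinsic oxidase rate of enzyme plus NADPH alone. Mean of at least two measurements.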

Trypanosoma cruzi = assay: Ratio of cytochrome c reduction and NADH oxidation by TcLipDH (Trypanosoma cruzi lipoamide dehydrogenase) at 50 uM concentration, in cytochrome c assay
Method in brief: (§1)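 T. cruzi or pig heart LipDH in 50 mM potassium phosphate pH 7.0 with 100 µM NADH, 50 µM cytochrome c and 50 µM naphthoquinone at 31 °C. Cytochrome c reduction read at 550 nm; NADH oxidation measured at 340 nm in the same conditions without cytochrome c. One-electron reduction % = cytochrome c rate ÷ (2 × NADH rate). At least duplicate.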

[3] = molecular target: T1, Dihydrolipoyl dehydrogenase, mitochondrial (Sus scrofa) (UniProt P09623); assay: Ratio of cytochrome c reduction and NADH oxidation by pig heart LipDH (lipoamide dehydrogenase) at 50 uM concentration, in cytochrome c assay; method in brief: as §1
T1 sequence (whole entry): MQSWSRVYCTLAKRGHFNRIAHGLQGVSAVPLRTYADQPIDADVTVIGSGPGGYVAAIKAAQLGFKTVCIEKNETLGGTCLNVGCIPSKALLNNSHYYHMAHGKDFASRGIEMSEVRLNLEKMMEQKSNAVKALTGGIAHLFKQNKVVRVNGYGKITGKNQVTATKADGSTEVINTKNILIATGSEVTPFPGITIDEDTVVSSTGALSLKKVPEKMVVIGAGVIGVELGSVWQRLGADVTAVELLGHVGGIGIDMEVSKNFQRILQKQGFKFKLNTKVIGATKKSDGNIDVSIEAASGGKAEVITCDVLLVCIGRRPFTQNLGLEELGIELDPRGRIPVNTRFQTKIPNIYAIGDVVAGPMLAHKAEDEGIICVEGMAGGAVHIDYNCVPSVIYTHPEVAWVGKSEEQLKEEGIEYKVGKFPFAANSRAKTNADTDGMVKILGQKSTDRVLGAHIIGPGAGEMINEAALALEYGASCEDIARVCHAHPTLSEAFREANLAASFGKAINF

[4] = molecular target: T1, Dihydrolipoyl dehydrogenase, mitochondrial (Sus scrofa); assay: The second order rate constant of the pig heart LipDH (lipoamide dehydrogenase) catalyzed NADH oxidation.
Method in brief: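 Recombinant T. cruzi LipDH (E. coli, purified) or pig heart LipDH, 0.1–2.5 µg/mL. Buffer was 50 mM potassium phosphate, 1 mM EDTA, pH 7.0, with 100 µM NADH and naphthoquinone at 10 µM–1.2 mM; all assays carried equal DMSO. Run at 31 °C, started with enzyme, NADH decrease followed at 340 nm. Km and Vmax from Lineweaver–Burk plots. At least duplicate.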

Row | k cat/Km [1] | Structure (SMILES) | ED50 (Leishmania donovani) [µM] | further results
1 | 1.6 10e4 M-1 s-1 | CC1=C(CCCC(=O)NCCCNCCCNC(=O)CCCC2=C(C)C(=O)c3ccccc3C2=O)C(=O)c2ccccc2C1=O | > 49 | –
2 | 2.3 10e4 M-1 s-1 | CC1=C(CCCCCC(=O)NCCCNCCCNC(=O)CCCCCC2=C(C)C(=O)c3ccccc3C2=O)C(=O)c2ccccc2C1=O | 22.8 | –
3 | 13 10e4 M-1 s-1 | CC1=C(CCCCC(=O)NCCCCNCCCNC(=O)CCCCC2=C(C)C(=O)c3cccc(O)c3C2=O)C(=O)c2c(O)cccc2C1=O | 7.8 | –
4 | 4.8 10e4 M-1 s-1 | CC1=C(CCCCCC(=O)NCCCCNCCCNC(=O)CCCCCC2=C(C)C(=O)c3ccccc3C2=O)C(=O)c2ccccc2C1=O | 5.4 | –
5 | 2.3 10e4 M-1 s-1 | CC1=C(CCC(=O)NCCCNCCCNC(=O)CCC2=C(C)C(=O)c3ccccc3C2=O)C(=O)c2ccccc2C1=O | > 51 | –
6 | 14.5 10e4 M-1 s-1 | CC1=C(CCCCCC(=O)NCCCNCCCNC(=O)CCCCCC2=C(C)C(=O)c3cccc(O)c3C2=O)C(=O)c2c(O)cccc2C1=O | 10.3 | –
7 | 5.8 10e4 M-1 s-1 | CC1=C(CCCCC(=O)NCCCCNCCCNC(=O)CCCCC2=C(C)C(=O)c3ccccc3C2=O)C(=O)c2ccccc2C1=O | 11.9 | –
8 | 3.5 10e4 M-1 s-1 | CC1=C(CCCC(=O)NCCCN2CCN(CCCNC(=O)CCCC3=C(C)C(=O)c4cccc(O)c4C3=O)CC2)C(=O)c2c(O)cccc2C1=O | 38.5 | –
9 | 5.1 10e4 M-1 s-1 | CC1=C(CCC(=O)NCCCN2CCN(CCCNC(=O)CCC3=C(C)C(=O)c4cccc(O)c4C3=O)CC2)C(=O)c2c(O)cccc2C1=O | > 44 | –
10 | 5.1 10e4 M-1 s-1 | CC1=C(CCC(=O)NCCCCNCCCNC(=O)CCC2=C(C)C(=O)c3ccccc3C2=O)C(=O)c2ccccc2C1=O | > 50 | –
11 | 11.4 10e4 M-1 s-1 | CC1=C(CCCCC(=O)NCCCNCCCNC(=O)CCCCC2=C(C)C(=O)c3cccc(O)c3C2=O)C(=O)c2c(O)cccc2C1=O | 11.1 | –
12 | 2.3 10e4 M-1 s-1 | CC1=C(CCCC(=O)NCCCCNCCCNC(=O)CCCC2=C(C)C(=O)c3ccccc3C2=O)C(=O)c2ccccc2C1=O | > 48 | –
13 | 0.8 10e4 M-1 s-1 | CC1=C(CCCCC(=O)NCCCNCCCNC(=O)CCCCC2=C(C)C(=O)c3ccccc3C2=O)C(=O)c2ccccc2C1=O | > 45 | –
14 | 8.4 10e4 M-1 s-1 | CC1=C(CCCCC(=O)NCCCN2CCN(CCCNC(=O)CCCCC3=C(C)C(=O)c4ccccc4C3=O)CC2)C(=O)c2ccccc2C1=O | 31.3 | –
15 | 3.3 10e4 M-1 s-1 | CC1=C(CCCCCC(=O)NCCCN2CCN(CCCNC(=O)CCCCCC3=C(C)C(=O)c4ccccc4C3=O)CC2)C(=O)c2ccccc2C1=O | 14.3 | –
16 | 3.6 10e4 M-1 s-1 | CC1=C(CCCC(=O)NCCCCNCCCNC(=O)CCCC2=C(C)C(=O)c3cccc(O)c3C2=O)C(=O)c2c(O)cccc2C1=O | > 46 | –
17 | 16.8 10e4 M-1 s-1 | CC1=C(CCCCCC(=O)NCCCN2CCN(CCCNC(=O)CCCCCC3=C(C)C(=O)c4cccc(O)c4C3=O)CC2)C(=O)c2c(O)cccc2C1=O | 17.4 | –
18 | 13.3 10e4 M-1 s-1 | CC1=C(CCCCCC(=O)NCCCCNCCCNC(=O)CCCCCC2=C(C)C(=O)c3cccc(O)c3C2=O)C(=O)c2c(O)cccc2C1=O | 34.8 | –
19 | 4.2 10e4 M-1 s-1 | CC1=C(CCCC(=O)NCCCN2CCN(CCCNC(=O)CCCC3=C(C)C(=O)c4ccccc4C3=O)CC2)C(=O)c2ccccc2C1=O | 14.7 | –
20 | 4.5 10e4 M-1 s-1 | CC1=C(CCC(=O)NCCCNCCCNC(=O)CCC2=C(C)C(=O)c3cccc(O)c3C2=O)C(=O)c2c(O)cccc2C1=O | > 49 | –
21 | 7.7 10e4 M-1 s-1 | CC1=C(CCC(=O)NCCCCNCCCNC(=O)CCC2=C(C)C(=O)c3cccc(O)c3C2=O)C(=O)c2c(O)cccc2C1=O | > 48 | –
22 | 6.5 10e4 M-1 s-1 | CC1=C(CCCC(=O)NCCCNCCCNC(=O)CCCC2=C(C)C(=O)c3cccc(O)c3C2=O)C(=O)c2c(O)cccc2C1=O | 46.7 | –

Further lines, the molecule ahead of its results:

Row | Structure (SMILES) | k cat/Km [1] | ED50 (Leishmania donovani) [µM] | further results
23 | O=C(O)CCCC1=C(CCCC(=O)O)C(=O)c2c(O)cccc2C1=O | – | > 87 | –
24 | CC1=C(CCCCNC(=O)OC(C)(C)C)C(=O)c2ccccc2C1=O | – | 16.5 | –
25 | CC1=C(CCNC(=O)OC(C)(C)C)C(=O)c2ccccc2C1=O | – | 8.8 | –
26 | CC1=C(CCC(=O)N2CCN(C)CC2)C(=O)c2ccccc2C1=O | – | 87 | x fold [2]: 19
27 | O=C(O)CCCCCC1=C(CCCCCC(=O)O)C(=O)c2ccccc2C1=O | – | > 74 | –
28 | CN1CCN(CCCNC(=O)CCC2=C(CCC(=O)NCCCN3CCN(C)CC3)C(=O)c3c(O)cccc3C2=O)CC1 | – | > 50 | –
29 | CC1=C(CCCC(=O)O)C(=O)c2c(O)cccc2C1=O | – | > 109 | –
30 | CC1=C(NCCCCN)C(=O)c2ccccc2C1=O | – | > 12.5 | –
31 | CC1=C(CCCCC(=O)O)C(=O)c2c(O)cccc2C1=O | – | 56 | –
32 | CC1=C(CCCCCC(=O)O)C(=O)c2ccccc2C1=O | – | 18 | –
33 | CN(C)CCCN1CCN(CC2=C(N3CCN(CCCN(C)C)CC3)C(=O)c3ccccc3C2=O)CC1 | – | – | x fold [2]: 3.9
34 | CC1=C(CCCC(=O)N2CCN(C)CC2)C(=O)c2ccccc2C1=O | – | 32 | –
35 | CC1=C(CCCC(=O)NCCCN2CCN(C)CC2)C(=O)c2c(O)cccc2C1=O | – | 66 | x fold [2]: 40
36 | CN1CCN(CCCNC(=O)CCCC2=C(CCCC(=O)NCCCN3CCN(C)CC3)C(=O)c3c(O)cccc3C2=O)CC1 | – | > 59 | x fold [2]: 45
37 | CC1=C(CCC(=O)N2CCN(C)CC2)C(=O)c2c(O)cccc2C1=O | – | > 88 | x fold [2]: 38
38 | CC1=C(CCCCCC(=O)O)C(=O)c2c(O)cccc2C1=O | – | 28 | –
39 | CC1=C(NCCCNCCC/N=C2/C(=O)c3ccccc3C(O)=C2C)C(=O)c2ccccc2C1=O | – | – | x fold [2]: 4
40 | CC1=C(NCCCNCCCN)C(=O)c2c(O)cccc2C1=O | – | > 30 | x fold [2]: 2

Row | Structure (SMILES) | k cat/Km [1] | ED50 (Leishmania donovani) [µM] | further results
41 | CC1=C(O)c2ccccc2C(=O)/C1=N\CCCN1CCN(C)CC1 | – | – | x fold [2]: 2
42 | CC1=C(NCCCN2CCN(CCCN)CC2)C(=O)c2c(O)cccc2C1=O | – | – | x fold [2]: 6.4
43 | CC1=C(CCCCC(=O)NCCCN2CCN(CCCNC(=O)CCCCC3=C(C)C(=O)c4cccc(O)c4C3=O)CC2)C(=O)c2c(O)cccc2C1=O | – | 29.6 | –
44 | CC1=C(CCCCNC(=O)OC(C)(C)C)C(=O)c2c(O)cccc2C1=O | – | 14.2 | –
45 | CN1CCN(C(=O)CCCC2=C(CCCC(=O)N3CCN(C)CC3)C(=O)c3c(O)cccc3C2=O)CC1 | – | > 48 | x fold [2]: 220
46 | CC1=C(CCNC(=O)OC(C)(C)C)C(=O)c2c(O)cccc2C1=O | – | 11.8 | –
47 | CN1CCN(C(=O)CCC2=C(CCC(=O)N3CCN(C)CC3)C(=O)c3c(O)cccc3C2=O)CC1 | – | > 62 | –
48 | CC1=C(CCCC(=O)N2CCN(C)CC2)C(=O)c2c(O)cccc2C1=O | – | 82 | x fold [2]: 14
49 | CC1=C(CCCCCNC(=O)OC(C)(C)C)C(=O)c2c(O)cccc2C1=O | – | 33.8 | –
50 | CC1=C(CCCCCNC(=O)OC(C)(C)C)C(=O)c2ccccc2C1=O | – | 12.5 | –
51 | CC1=C(CCCC(=O)NCCCN2CCN(C)CC2)C(=O)c2ccccc2C1=O | – | > 76 | x fold [2]: 11
52 | CC1=C(CCCCC(=O)O)C(=O)c2ccccc2C1=O | – | 39 | –
53 | O=C(O)CCCCC1=C(CCCCC(=O)O)C(=O)c2c(O)cccc2C1=O | – | > 80 | –
54 | CC1=C(NCCCNCCCCNCCCN)C(=O)c2c(O)cccc2C1=O | – | > 30 | –
55 | CN1CCN(CCCNC(=O)CCCCC2=C(CCCCC(=O)NCCCN3CCN(C)CC3)C(=O)c3c(O)cccc3C2=O)CC1 | – | 38.2 | –
56 | O=C(O)CCC1=C(CCC(=O)O)C(=O)c2c(O)cccc2C1=O | – | > 93 | –
57 | CC1=C(CCC(=O)NCCCN2CCN(C)CC2)C(=O)c2c(O)cccc2C1=O | – | – | Reduction (Trypanosoma cruzi): 1.9%; Reduction [3]: 0.6%; k cat/Km [4]: 6.1 10e4 M-1 s-1
